Experiment [1] addresses T1, Adenosine receptor A1 (Rattus norvegicus) (UniProt P25099).
T1 sequence (whole entry): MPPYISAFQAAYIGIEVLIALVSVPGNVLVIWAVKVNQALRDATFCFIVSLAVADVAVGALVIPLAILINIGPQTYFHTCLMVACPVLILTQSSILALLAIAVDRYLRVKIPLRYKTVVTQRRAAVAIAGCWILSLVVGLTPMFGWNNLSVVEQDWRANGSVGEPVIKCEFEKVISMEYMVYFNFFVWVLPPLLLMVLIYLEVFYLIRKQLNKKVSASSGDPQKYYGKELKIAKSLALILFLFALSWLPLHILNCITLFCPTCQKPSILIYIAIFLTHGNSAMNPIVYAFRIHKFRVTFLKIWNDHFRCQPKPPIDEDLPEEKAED
As to the kind of experiment: Agonist activity at adenosine A1 receptor in rat cortical membrane by [35S]GTPgammaS binding assay relative to control. The format is functional, cell membranes. The method in brief:
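Rat cortical membranes (7 μg/tube) incubated 45 min at 25 °C with 0.1-0.5 nM [35S]GTPγS in 50 mM Tris-HCl pH 7.4 with 1 mM EDTA, 5 mM MgCl2, 1 mM DTT, 10 μM GDP, 100 mM NaCl, 2 IU/mL adenosine deaminase, 0.5% BSA. Nonspecific binding with 10 μM unlabeled GTPγS. Filtration, scintillation counting; stimulation expressed as percent of basal.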
(In general: Binding of GTPγS marks nucleotide exchange on a G protein.)

The target of experiment [2] is T2, Adenosine receptor A1 (Homo sapiens, UniProt P30542).
T2 sequence (P30542 whole entry): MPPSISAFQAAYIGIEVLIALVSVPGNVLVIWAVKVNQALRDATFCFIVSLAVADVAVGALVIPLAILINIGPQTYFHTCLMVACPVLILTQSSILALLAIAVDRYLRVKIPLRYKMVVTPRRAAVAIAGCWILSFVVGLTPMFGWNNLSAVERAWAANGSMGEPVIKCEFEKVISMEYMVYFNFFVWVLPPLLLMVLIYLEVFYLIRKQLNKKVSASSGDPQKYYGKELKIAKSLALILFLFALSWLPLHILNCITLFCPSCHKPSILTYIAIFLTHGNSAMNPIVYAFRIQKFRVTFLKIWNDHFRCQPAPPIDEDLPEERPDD
In words: Displacement [3H]DPCPX from of human adenosine A1 receptor at low affinity state expressed in CHO cells. The format is cell-based. In short, it runs like this: (§1)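 CHO-hA1 membranes (20 μg/mL protein), competition against [3H]DPCPX with or without 100 μM GTP. Incubation in 50 mM Tris-HCl pH 7.4, 90 min at 25 °C, after adenosine deaminase pretreatment. Nonspecific binding with 10 μM DPCPX. GF/B filtration, scintillation counting. Ki values for high- and low-affinity states taken from the biphasic curve without GTP.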

Experiment [3] has as its target T1, Adenosine receptor A1 (Rattus norvegicus). In words: Displacement of [3H]CCPA from adenosine A1 receptor in rat brain cortical membrane at 100 uM by liquid scintillation counting. The format is cell membranes. In short, it runs like this:
(§2)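 Rat cortical membranes (ca. 70 μg/mL protein), pretreated with 0.2 IU/mL adenosine deaminase, incubated with [3H]CCPA in 50 mM Tris-HCl pH 7.4 for 90 min at 25 °C. Nonspecific binding with 10 μM 2-chloroadenosine. GF/B filtration, scintillation counting.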
A general note: In a radioligand displacement assay an active substance lowers the binding of a labelled ligand.

The target in experiment [4] is Adenosine receptor A2a (Rattus norvegicus) (UniProt P30543). As to the kind of experiment: Displacement of [3H]MSX-2 from A2A receptor in rat brain striatal membrane at 100 uM by liquid scintillation counting. The format is cell membranes. The method in brief: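 Rat striatal membranes (ca. 70 μg/mL protein), pretreated with 0.2 IU/mL adenosine deaminase, incubated with [3H]MSX-2 in 50 mM Tris-HCl pH 7.4 for 30 min at 25 °C. Nonspecific binding with 50 μM NECA. Filtration on GF/B filters presoaked in 0.3% polyethylenimine, scintillation counting. Percent inhibition at 100 μM, n = 3.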
Chain of Adenosine receptor A2a (Rattus norvegicus) (P30543 whole entry): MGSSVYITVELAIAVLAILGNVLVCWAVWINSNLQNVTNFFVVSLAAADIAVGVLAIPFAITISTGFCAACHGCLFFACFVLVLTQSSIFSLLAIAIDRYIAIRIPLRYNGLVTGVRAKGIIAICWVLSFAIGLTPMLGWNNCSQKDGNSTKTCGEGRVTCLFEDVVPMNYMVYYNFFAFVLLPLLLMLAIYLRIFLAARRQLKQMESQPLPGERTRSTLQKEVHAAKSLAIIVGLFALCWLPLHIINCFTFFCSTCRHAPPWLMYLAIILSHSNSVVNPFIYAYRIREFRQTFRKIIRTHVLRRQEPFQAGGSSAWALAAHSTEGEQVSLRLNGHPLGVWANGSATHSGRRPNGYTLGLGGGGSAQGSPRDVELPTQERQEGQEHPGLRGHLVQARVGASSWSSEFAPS

The target in experiment [5] is T2, Adenosine receptor A1. In words: Displacement [3H]DPCPX from of human adenosine A1 receptor at high affinity state expressed in CHO cells. The format is cell-based. The method in brief: as §1
In experiment [6] the target is T3, Adenosine receptor A1 (Rattus norvegicus, UniProt P25099).
T3 sequence (P25099 whole entry): T1 sequence (whole entry)
In words: Displacement of [3H]CCPA from adenosine A1 receptor in rat brain cortical membrane by liquid scintillation counting. The format is cell membranes. The method in brief:
as §2

In experiment [7] the target is T2, Adenosine receptor A1. In words: Displacement [3H]DPCPX from of human adenosine A1 receptor expressed in CHO cells in presence of GTP. The format is cell-based. The method in brief:
as §1

Experiment [8] concerns the target T3, Adenosine receptor A1. As to the kind of experiment: Agonist activity at adenosine A1 receptor in rat cortical membrane by [35S]GTPgammaS binding assay. The format is functional, cell membranes.
The species entered for experiment [9] is Rattus norvegicus. As to the kind of experiment: Displacement of [3H]flunitrazepam from GABAA receptor in rat brain cortical membrane at 10 uM. The format is cell membranes.

The record followed here is ChEMBL document CHEMBL1150660, “Lignans isolated from valerian: identification and characterization of a new olivil derivative with partial agonistic activity at A(1) adenosine receptors” (J Nat Prod, 2002).

The term Ki denotes the dissociation constant of the complex between target and ligand, obtained from inhibition or displacement. A word on the inhibition: it is the percentage by which the read-out fell short of the control. As usually defined, the EC50 is the midpoint of the concentration-response curve. A low value points to higher potency in that assay. The molecule `COc1cc([C@H]2OC[C@](O)(Cc3ccc(O[C@@H]4O[C@H](CO)[C@@H](O)[C@H](O)[C@H]4O)c(OC)c3)[C@@H]2COC[C@H]2O[C@@](CO)(O[C@H]3O[C@H](CO)[C@@H](O)[C@H](O)[C@H]3O)[C@@H](O)[C@@H]2O)ccc1O` registered an Activity in experiment [1] of 126%. Further, the inhibition constant Ki in [2] was found to be 23.6 µM; in experiment [5], 0.026 µM; in experiment [6] it was 5.28 µM; in experiment [7] it was 31 µM. The inhibition in experiment [3] came to 80%; in experiment [4], 49%. Moreover, the midpoint of the response in experiment [8], the EC50, lay at 3.98 µM.
For `COc1cc([C@H]2OC[C@](O)(Cc3ccc(O[C@@H]4O[C@H](CO)[C@@H](O)[C@H](O)[C@H]4O)c(OC)c3)[C@]2(O)CO)ccc1O`, the inhibition in experiment [3] was found to be 29%; in experiment [4], 0%.
On to `OC[C@H]1O[C@@H](n2cnc3c(NC4CCCC4)ncnc32)[C@H](O)[C@@H]1O`, for which the Activity in [1] was determined as 193%.
Take `Cn1c(=O)c2c(ncn2C)n(C)c1=O`: the inhibition in experiment [4] came to 58%.
For `COc1cc([C@H]2OC[C@H](Cc3ccc(O[C@@H]4O[C@H](CO)[C@@H](O)[C@H](O)[C@H]4O)c(OC)c3)[C@]2(O)CO)ccc1O`, the inhibition in experiment [3] amounted to 29%; in experiment [4] it was 11%.
`COc1cc([C@H]2OC[C@H]3[C@@H]2CO[C@@H]3c2ccc(O[C@@H]3O[C@H](CO)[C@@H](O)[C@H](O)[C@H]3O)c(OC)c2)ccc1O[C@@H]1O[C@H](CO)[C@@H](O)[C@H](O)[C@H]1O` gave an Activity in experiment [9] of 23%.
